We go through 24 compounds from ChEMBL document CHEMBL1914341, “Anti-tumoral activities of dioncoquinones B and C and related naphthoquinones gained from total synthesis or isolation from plants” (Eur J Med Chem, 2011).

Structures are written as SMILES.

Assay [1] in a line: Cytotoxicity against human INA-6 cells assessed as viable fractions using annexin V-FITC/propidium iodide staining by flow cytometry. Type of assay: functional, cell-based. Summed up:
(§1)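 Human multiple myeloma INA-6 cells or mononuclear cells from peripheral blood of healthy donors exposed to a range of compound concentrations. Viable fraction taken as annexin V/PI double-negative cells; EC50 derived.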
A general note: In flow cytometry, cells or beads pass a laser one at a time.

The next assay concerns PBMC. Put plainly: Cytotoxicity against human PBMC cells assessed as viable fractions using annexin V-FITC/propidium iodide staining by flow cytometry. The class given is cell-based. Summed up: as §1

As usually defined, the EC50 is the concentration giving half of the maximal effect. For the compound `CC1=C(O)C(=O)c2c(O)ccc(O)c2C1=O`, in assay [1], the EC50 is more than 100 µM. For `COc1cc2c(cc1OC)C(=O)C(O)=C(C)C2=O`, the concentration giving a half-maximal response (EC50) in assay [1] was more than 100 µM. On to `COc1ccc2c(c1OC)C(=O)C=C(C)C2=O`, for which the figures for the 50% effective concentration (EC50) (in assay [1]; in the assay on PBMC) were 15 µM and 13 µM, respectively.

Take `CC1=C(O)C(=O)c2c(ccc(O)c2O)C1=O` [DIONCOQUINONE B]: the EC50 in assay [1] stood at 11 µM. Consider `COC1=C(C)C(=O)c2cc(OC)c(O)c(O)c2C1=O` [DIONCOQUINONE D], for which, in assay [1], the EC50 is 80 µM. Take `CC1=CC(=O)c2cc(O)ccc2C1=O`: the half-maximal effective concentration (EC50) in assay [1] stood at 13 µM; with PBMC it was 17 µM.

As to `COc1c(O)cc2c(c1O)C(=O)C(O)=C(C)C2=O` [DIONCOQUINONE E], the EC50 in assay [1] turned out to be 100 µM. As to `COc1cccc2c1C(=O)C=C(C)C2=O`, the concentration giving a half-maximal response (EC50) came out at 4 µM in assay [1] and 16 µM with PBMC. Take `COc1cc2c(c(O)c1O)C(=O)C(O)=C(C)C2=O` [DIONCOQUINONE C]: the EC50 in assay [1] was found to be 14 µM. For the compound `CC1=CC(=O)c2c(ccc(O)c2O)C1=O`, the values for the EC50 (in assay [1]; in the assay on PBMC) were 75 µM and 100 µM, respectively. `CC1=C(O)C(=O)c2c(O)cccc2C1=O` [DROSERONE]: the concentration giving a half-maximal response (EC50) in assay [1] was more than 100 µM. `COc1cc2c(cc1OC)C(=O)C(C)=CC2=O`: the EC50 was 6 µM in assay [1] and 6.5 µM with PBMC. Consider `COc1ccc2c(c1OC)C(=O)C(O)=C(C)C2=O`, for which, in assay [1], the EC50 was more than 100 µM. As for `CC1=C(O)C(=O)c2cc(O)ccc2C1=O`, the concentration for a half-maximal effect (EC50) in assay [1] was more than 100 µM. Regarding `N[C@@H](Cc1ccc(N(CCCl)CCCl)cc1)C(=O)O` [MELPHALAN], the half-maximal effective concentration (EC50) turned out to be 2 µM in assay [1] and 3 µM in the assay with PBMC. On to `COc1cc2c(c(OC)c1OC)C(=O)C=C(C)C2=O`, for which the EC50 stood at 8 µM in assay [1] and 7.5 µM with PBMC.

For `COc1ccc2c(c1)C(=O)C(O)=C(C)C2=O`, the half-maximal effective concentration (EC50) in assay [1] was more than 100 µM; in the assay with PBMC, 50 µM. Turning to `COC1=C(C)C(=O)c2ccc(O)c(O)c2C1=O`, the half-maximal effective concentration (EC50) in assay [1] is more than 100 µM. On to `CC1=C(O)C(=O)c2c(ccc(O[C@@H]3O[C@H](CO)[C@@H](O)[C@H](O)[C@H]3O)c2O)C1=O` [DIONCOQUINONE A], for which, in assay [1], the EC50 came to 29 µM. On the same count and under the same terms, for `CC1=C(O)C(=O)c2cc(O)c(O)cc2C1=O` the value was 52 µM. For the compound `CC1=CC(=O)c2c(O)cccc2C1=O` [PLUMBAGIN], the EC50 (in assay [1]; with PBMC) was 0.8 µM in each case. As to `CC1=C(O)C(=O)c2c(cc(O)c(O)c2O)C1=O`, the results for the concentration for a half-maximal effect (EC50) (in assay [1]; in the assay with PBMC) were 7 µM and 70 µM, respectively. Take `COc1ccc2c(c1O)C(=O)C(O)=C(C)C2=O`: the EC50 in assay [1] is more than 100 µM. Regarding `COc1cc2c(c(OC)c1OC)C(=O)C(O)=C(C)C2=O`, the 50% effective concentration (EC50) in assay [1] is more than 100 µM.
